The values below come from ChEMBL document CHEMBL1124491, “Folate analogues. 31. Synthesis of the reduced derivatives of 11-deazahomofolic acid, 10-methyl-11-deazahomofolic acid, and their evaluation as inhibitors of glycinamide ribonucleotide formyltransferase” (J Med Chem, 1989).

A word on the IC50: it is the midpoint of a concentration-inhibition curve. A high value points to weaker potency in that assay.

The test system of assay [1] is Lacticaseibacillus casei. Description: Inhibition of the growth of Lactobacillus casei. Format: functional, organism-based. The gist of the method:
(§1)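 Bacterial growth inhibition with folate at 1 ng/mL in the medium. Reported as IC50.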

Assay [2] deals with Enterococcus faecium. In words: Inhibition of the growth of Streptococcus faecium. Format: functional, organism-based. The gist of the method: as §1
For assay [3], the system named is MCF7. Description: Inhibition of the growth of MCF-7 human breast adenocarcinoma cells. Format: functional, cell-based. Summed up: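 MCF-7 cells grown as monolayers in RPMI 1640 with 10% dialyzed heat-inactivated fetal calf serum. 10 nM calcium leucovorin replaced folic acid as the folate source. Cells were seeded at 7.5 × 10⁴ cells/mL. The result is reported as IC50.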

The subject of assay [4] is MOLT-4. Description: Inhibition of the growth of MOLT-4 human leukemia cells. The format is functional, cell-based. Summed up: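 MOLT-4 cells grown in suspension in RPMI 1640 with 10% dialyzed fetal calf serum. 10 nM calcium leucovorin replaced folic acid as the folate source. The result is reported as IC50.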
For assay [5], the target named is T1, Trifunctional purine biosynthetic protein adenosine-3 (Homo sapiens, UniProt P22102).
T1 sequence (P22102 whole entry): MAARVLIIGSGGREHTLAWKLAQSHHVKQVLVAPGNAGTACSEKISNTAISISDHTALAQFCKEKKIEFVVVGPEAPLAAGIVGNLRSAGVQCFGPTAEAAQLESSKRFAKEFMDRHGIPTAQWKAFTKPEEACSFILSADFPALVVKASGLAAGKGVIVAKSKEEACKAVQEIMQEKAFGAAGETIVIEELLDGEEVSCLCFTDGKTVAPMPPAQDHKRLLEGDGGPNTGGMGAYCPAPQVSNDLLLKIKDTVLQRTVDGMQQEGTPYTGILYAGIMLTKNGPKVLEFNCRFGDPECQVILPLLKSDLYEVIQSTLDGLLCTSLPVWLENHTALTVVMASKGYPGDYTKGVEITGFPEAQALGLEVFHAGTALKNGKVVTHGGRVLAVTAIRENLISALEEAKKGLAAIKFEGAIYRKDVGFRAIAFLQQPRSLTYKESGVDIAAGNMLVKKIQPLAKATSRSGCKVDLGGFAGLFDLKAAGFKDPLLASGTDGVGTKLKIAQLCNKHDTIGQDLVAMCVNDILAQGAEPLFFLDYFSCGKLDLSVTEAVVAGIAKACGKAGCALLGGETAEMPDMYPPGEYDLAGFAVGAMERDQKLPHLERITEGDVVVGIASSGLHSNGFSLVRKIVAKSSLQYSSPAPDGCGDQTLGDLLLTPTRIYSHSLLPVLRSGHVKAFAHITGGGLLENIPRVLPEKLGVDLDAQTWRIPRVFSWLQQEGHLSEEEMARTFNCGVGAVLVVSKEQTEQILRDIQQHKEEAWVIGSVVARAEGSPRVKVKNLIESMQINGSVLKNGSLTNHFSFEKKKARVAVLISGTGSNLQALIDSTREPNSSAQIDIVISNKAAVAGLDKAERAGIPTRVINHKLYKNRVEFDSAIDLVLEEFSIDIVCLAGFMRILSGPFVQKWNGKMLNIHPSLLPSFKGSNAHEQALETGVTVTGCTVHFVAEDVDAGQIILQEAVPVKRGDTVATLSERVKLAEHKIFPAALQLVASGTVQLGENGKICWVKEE
Description: Inhibition of the GAR transformylase in MOLT-4 human leukemia cells.

The target in assay [6] is T2, Trifunctional purine biosynthetic protein adenosine-3 (Mus musculus, UniProt Q64737).
T2 sequence (Q64737 whole entry): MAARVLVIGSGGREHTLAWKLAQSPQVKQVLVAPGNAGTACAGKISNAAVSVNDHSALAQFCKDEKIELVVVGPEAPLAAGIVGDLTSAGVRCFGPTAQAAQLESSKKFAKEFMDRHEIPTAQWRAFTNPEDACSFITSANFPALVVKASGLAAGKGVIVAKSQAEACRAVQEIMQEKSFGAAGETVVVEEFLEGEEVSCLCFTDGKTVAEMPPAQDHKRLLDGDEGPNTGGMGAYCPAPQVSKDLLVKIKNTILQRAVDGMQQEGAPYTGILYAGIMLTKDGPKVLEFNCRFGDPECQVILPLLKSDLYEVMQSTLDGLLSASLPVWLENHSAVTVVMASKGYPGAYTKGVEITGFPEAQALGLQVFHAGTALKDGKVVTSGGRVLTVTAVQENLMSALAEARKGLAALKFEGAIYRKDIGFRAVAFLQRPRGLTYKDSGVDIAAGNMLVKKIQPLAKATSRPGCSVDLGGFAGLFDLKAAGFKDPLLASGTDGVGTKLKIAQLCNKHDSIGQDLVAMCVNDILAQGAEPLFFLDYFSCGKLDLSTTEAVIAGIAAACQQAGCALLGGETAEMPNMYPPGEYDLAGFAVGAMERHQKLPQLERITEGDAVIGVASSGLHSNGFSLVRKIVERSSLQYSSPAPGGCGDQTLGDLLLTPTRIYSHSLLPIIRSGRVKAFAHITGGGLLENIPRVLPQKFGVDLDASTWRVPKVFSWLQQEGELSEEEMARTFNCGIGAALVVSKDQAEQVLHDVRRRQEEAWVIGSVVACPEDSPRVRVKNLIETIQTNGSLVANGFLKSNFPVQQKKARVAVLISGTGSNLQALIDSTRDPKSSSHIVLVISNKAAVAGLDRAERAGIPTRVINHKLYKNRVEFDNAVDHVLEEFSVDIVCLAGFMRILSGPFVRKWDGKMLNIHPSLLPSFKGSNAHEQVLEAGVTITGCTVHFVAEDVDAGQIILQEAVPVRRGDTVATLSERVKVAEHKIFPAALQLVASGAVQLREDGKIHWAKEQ
Description: Inhibition of the GAR transformylase in L1210.

In assay [7] the target is T2, Trifunctional purine biosynthetic protein adenosine-3. Description: Inhibition of the GAR formyl transferase in L1210. Summed up:
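GAR formyltransferase activity in L1210 cell extract, run at 30 °C in 50 mM Tris-HCl, pH 7.5. Substrates were (6R)-10-formyltetrahydrofolate at 60 μM and glycylamide ribonucleotide at 0.24 mM. The result is reported as IC50.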

Consider `CC(CC1=Nc2c(O)nc(N)nc2NC1)Cc1ccc(C(=O)NC(CCC(=O)O)C(=O)O)cc1` (stereo not drawn), for which the IC50 in assay [1] was 1700 nM; in assay [2] it was 40 nM.

Regarding `CC(Cc1ccc(C(=O)NC(CCC(=O)O)C(=O)O)cc1)CC1CNc2nc(N)nc(O)c2N1` (stereo not drawn), the IC50 in assay [1] amounted to 3800 nM; in assay [2], 128 nM.

Consider `CC(Cc1ccc(C(=O)NC(CCC(=O)O)C(=O)O)cc1)Cc1cnc2nc(N)nc(O)c2n1` (stereo not drawn), for which the results for the IC50 in assay [1] and in assay [2] were 4000 nM and 250 nM, respectively.

`Nc1nc2c(c(=O)[nH]1)NC(CCCc1ccc(C(=O)NC(CCC(=O)O)C(=O)O)cc1)CN2` (stereo not drawn): the IC50 in assay [1] is 540 nM; in assay [3], 4500 nM; in assay [2], 30 nM; in assay [4], 3400 nM; in assay [5], 0.014 nM; in assay [6], 0.018 nM.

`Nc1nc(O)c2nc(CCCc3ccc(C(=O)NC(CCC(=O)O)C(=O)O)cc3)cnc2n1` (stereo not drawn): the concentration for half-maximal inhibition (IC50) was 2200 nM in assay [1], above 2500 nM in assay [7] and 120 nM in assay [2].

Regarding `CN(Cc1cnc2nc(N)nc(N)c2n1)c1ccc(C(=O)N[C@@H](CCC(=O)O)C(=O)O)cc1` [METHOTREXATE], the IC50 in assay [1] is 0.02 nM; in assay [2] it was 0.9 nM.

In assay [6], `Nc1nc(O)c2c(n1)NC[C@H](CCNc1ccc(C(=O)NC(CCC(=O)O)C(=O)O)cc1)N2` (stereo partly drawn) [TETRAHYDROHOMOFOLATE] showed an IC50 above 0.02 nM.
